From PubChem BioAssay
dFosB act: mouse delta FosB homodimer activation; P13346; purified delta FosB, TAMRA-CDK5 oligo fluorescence polarization; percent of positive-control signal above neutral wells; activation, % at 25 µM; hit rate 0.99% among 340,000;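 active means mean activation above about 17%, with every replicate also reaching it, limit read from the data, passing the limit was not always enough; inconclusive means only one of the two conditions met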
Target sequence (P13346 whole entry, looked up): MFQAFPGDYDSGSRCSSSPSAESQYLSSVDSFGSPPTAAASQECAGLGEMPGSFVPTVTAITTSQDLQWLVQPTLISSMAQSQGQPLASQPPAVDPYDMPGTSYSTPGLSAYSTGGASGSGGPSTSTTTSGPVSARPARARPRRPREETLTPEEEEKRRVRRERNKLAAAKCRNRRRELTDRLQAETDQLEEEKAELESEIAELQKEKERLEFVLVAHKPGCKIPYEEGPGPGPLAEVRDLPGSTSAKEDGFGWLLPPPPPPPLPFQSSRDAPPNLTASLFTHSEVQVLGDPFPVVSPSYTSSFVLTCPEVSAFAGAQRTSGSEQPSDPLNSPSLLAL
Rtt109 HAT inh: blocks Candida albicans Rtt109/Vps75 acetyltransferase activity; Q5AAJ8; hit rate 0.16% among 330,000; inhibition, % at 34.9 µM; purified Rtt109/Vps75, ThioGlo CoA-SH fluorescence, 4 h;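 active means inhibition of at least 50% in every replicate; inconclusive means best replicate reaches 50% inhibition but some replicates fall short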
Target sequence (Q5AAJ8 whole entry, looked up): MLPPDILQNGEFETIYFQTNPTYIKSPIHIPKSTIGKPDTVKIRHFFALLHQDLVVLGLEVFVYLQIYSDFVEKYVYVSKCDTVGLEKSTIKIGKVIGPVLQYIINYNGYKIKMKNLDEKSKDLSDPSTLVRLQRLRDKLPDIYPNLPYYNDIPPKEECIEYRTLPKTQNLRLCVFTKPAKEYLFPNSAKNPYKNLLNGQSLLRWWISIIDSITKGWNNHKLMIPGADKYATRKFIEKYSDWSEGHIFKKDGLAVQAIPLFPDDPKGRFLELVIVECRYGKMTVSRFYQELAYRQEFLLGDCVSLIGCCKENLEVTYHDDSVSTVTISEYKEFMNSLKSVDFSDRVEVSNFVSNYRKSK
HIV Env fusion: HIV envelope-mediated fusion inhibition; HeLa-JRFL Env/CEM21 cell fusion, luciferase; inhibition, % at 12.3 µM; hit rate 1.1% among 360,000; AID 651610;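 active means mean replicate inhibition score of at least 50 and every replicate individually at or above 50; inconclusive means only one of the two criteria met; inactive means mean below 50 and not all replicates reaching 50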;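 further: 0% = plate neutral controls and 100% = maraviroc near 300 nM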
Cneo AK release: causes C. neoformans cell lysis; hit rate 0.2% among 360,000; AID 651654; adenylate kinase release luminescence, 4 h; normalised: neutral wells 0, clomiphene wells 100; lysis activity, % at 15 µM;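 active means mean lysis activity across replicates of at least 80%, whatever share of replicates individually reach that level; inactive means mean lysis activity below 80%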
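Assay system: Cryptococcus neoformans yeast cells / Dosing: single-point compound dose / Timing: 4 h at 37 °C static, read 1 h later / Measured by: luminescence of released adenylate kinase using an AK detection reagent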
miR-122 sensor: miR-122 inhibition in Huh7 cells; activation (reporter increase), % at 12.5 µM; Huh7 miR-122 Renilla luciferase sensor, 48 h; neutral wells = 0, positive control = 100; AID 602342; hit rate 0.3% among 340,000;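 active means mean replicate activation score at least 90 and every replicate individually at or above 90; inconclusive means only one of the two criteria met; inactive means neither criterion met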;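 further: higher luciferase means less miR-122 activity so hits act as miR-122 inhibitors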
INS-1E GSIS act: primary screen for activators of insulin secretion dependent on glucose, INS-1E cells, GLuc reporter luminescence; INS-1E GLuc reporter insulin secretion, 2-3 h; activation, % at 16.6 µM; hit rate 0.61% among 370,000; AID 743287;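 active means lowest replicate activation of at least 40%, so every replicate reaches that level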;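 further: 0% = median of neutral control wells and 100% = median of IBMX positive control wells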
Starred values were filed as active, the others as inactive; ? = inconclusive; . = no result given; [ ] = dose if it differs, or a comment. Rows were chosen to be rich in hits. Some 2.4% of all compounds tested hit in one or more screens of this group.

SMILES | dFosB act | Rtt109 HAT inh | HIV Env fusion | Cneo AK release | miR-122 sensor | INS-1E GSIS act
CN(C)S(=O)(=O)c1cccc(-n2sc3ccccc3c2=O)c1 | 0.8 | ? | -8.7 | -1.2 | -5.4 | 65.5*
C[C@@H]1CN([C@@H](C)CO)C(=O)c2cc(NC(=O)Nc3cccc4ccccc34)ccc2O[C@@H]1CN(C)C(=O)Nc1ccccc1 | . | . | . | 107.2* | 3.8[16.7 µM] | -2.2
COc1ccc(OC)c(Nc2c3c(nc4ccccc24)CCC3)c1 | 1.9 | 5.6 | -150.8 | -0.6 | 16.5 | 18.0
O=C(NC(=S)Nc1ccc(NC(=O)c2cccs2)cc1)c1cc2ccccc2o1 | -8.9 | 8.9 | 3.8 | . | . | 74.1*
COc1ccccc1-n1c(C)nnc1SCC(=O)Nc1cc(C)cc(C)c1 | -1.5 | 1.4 | 55.6* | 1.3 | 9.9 | .
C[C@H]1CN([C@@H](C)CO)S(=O)(=O)c2ccc(C#CCN(C)C)cc2O[C@@H]1CN(C)Cc1ccc2c(c1)OCO2 | . | . | -36.2[16.7 µM] | 4.4 | 104.0*[16.7 µM] | 12.6
CC(C)N1C(=O)c2ccccc2NC(=O)C1C(=O)NCc1ccccc1 (stereo not given) | . | . | 59.5* | . | . | -7.2
COCCNC(=O)C[C@H]1C=C[C@H](NS(=O)(=O)c2ccc(C)cc2)[C@@H](CO)O1 | . | . | 9.5[16.7 µM] | 105.3* | . | -9.2
CC(=O)Oc1ccc2c(C)cc(=O)oc2c1 | -5.6 | -0.2 | . | . | -6.4 | .
Cc1ccc(C(=O)O/N=C(\N)c2ccccn2)c(Cl)c1 | -11.6 | -2.6 | 85.1* | -9.7 | 2.9 | -14.4
C/C=C/c1cnc2c(c1)C(=O)N([C@@H](C)CO)C[C@@H](C)[C@@H](CN(C)C(=O)C1CC1)O2 | . | . | 6.0[16.7 µM] | . | -5.2[16.7 µM] | 9.7
COc1cc(OC)c2c(-c3ccccc3)cc(=O)oc2c1C(CCN1CCOCC1)c1ccc2c(c1)OCO2 (stereo not given) | 3.6 | -5.7 | -61.1 | 1.2 | . | -6.4
Cc1noc(C)c1NC(=O)N(C)C[C@@H]1OCCCC[C@H](C)Oc2ccc(NC(=O)NC(C)C)cc2C(=O)N([C@@H](C)CO)C[C@H]1C | . | . | -33.3[16.7 µM] | 0.8 | 1.6[16.7 µM] | 0.0
C[C@H](O)C#Cc1cnc2c(c1)C(=O)N([C@H](C)CO)C[C@@H](C)[C@@H](CN(C)C(=O)c1ccncc1)O2 | . | . | -5.2[16.7 µM] | -7.2 | 1.8[16.7 µM] | 24.7
COc1ccc(-c2csc(N(CC3CCCO3)C(=O)c3ccc(C)cc3)n2)cc1 (stereo not given) | -3.9 | 2.2 | 48.6* | 1.0 | -4.6 | .
O=C(NCC[C@@H]1CC[C@H](NS(=O)(=O)c2ccc(Cl)cc2)[C@@H](CO)O1)Nc1ccc(F)cc1 | . | . | . | . | . | 4.9
O=C(Nc1ccc(F)cc1)Nc1ccc2c(c1)[C@@H]1C[C@H](CC(=O)N3CCCCC3)O[C@H](CO)[C@@H]1O2 | . | . | 89.8*[16.7 µM] | -1.3 | -6.1[16.7 µM] | -7.7
OCCCNc1cc(-c2ccnc(Nc3cccc(Cl)c3)n2)ccn1 | -7.7 | 2.8 | 52.1 | 2.7 | . | -8.0
COc1ccccc1C(=O)Nc1ccc2c(c1)C(=O)N(C)C[C@H](OC)[C@@H](C)CN[C@@H](C)CO2 | . | . | 10.9[16.7 µM] | -0.7 | 12.7[16.7 µM] | -2.9
C[C@@H]1CN([C@H](C)CO)C(=O)c2c(c3ccccc3n2C)-c2ccccc2CO[C@H]1CN(C)C(=O)[C@H]1CCCN1C | . | . | 0.0[16.7 µM] | . | . | 19.1
C#CC(=O)N(c1cccc(OC)c1)C(C(=O)NC1CCCC1)c1cccs1 (stereo not given) | 0.3 | 8.0 | . | 1.9 | -28.4 | 145.8*
Cn1c(SCC(=O)N/N=C/C=C\c2ccccc2[N+](=O)[O-])nc2ccccc21 | 20.3* | -6.3 | 0.0 | -1.2 | . | -16.4
C[C@@H]1CCCCO[C@@H](CN(C)S(=O)(=O)c2cn(C)cn2)[C@@H](C)CN([C@H](C)CO)C(=O)c2cc(NC(=O)c3ccccc3)ccc2O1 | . | . | -23.6[16.7 µM] | -2.4 | 0.2[16.7 µM] | 13.1
CCN1C(=O)S/C(=C/c2ccc(Sc3nc4ccccc4[nH]3)o2)C1=O | -4.3 | -9.7 | 61.5* | 3.4 | 12.0 | 9.5
COc1ccc(/C=N/NC(=O)CN(C2=NS(=O)(=O)c3ccccc32)c2ccccc2)cc1OC | 3.2 | -1.2 | -3.6 | . | . | 59.8*
SMILES | dFosB act | Rtt109 HAT inh | HIV Env fusion | Cneo AK release | miR-122 sensor | INS-1E GSIS act
O=[N+]([O-])c1ccc(Nc2c3ccccc3nc3ccccc23)cc1 | -11.6 | . | 31.2 | . | . | -3.5
CCCC(=O)N1CCC2(CC1)CN(C(=O)c1ccc(F)cc1)[C@H](CO)c1[nH]c3cc(OC)ccc3c12 | . | . | . | . | . | 10.2
COc1ccc(NC(=O)Nc2ccc3c(c2)C(=O)N([C@H](C)CO)C[C@H](C)[C@H](CN(C)CC2CC2)OCCCC[C@H](C)O3)cc1 | . | . | 64.1*[16.7 µM] | 55.4 | -0.3[16.7 µM] | 9.6
COc1ccc2cc(C=NS(=O)(=O)c3ccc(C)cc3)n(C)c2c1 | -2.2 | -4.8 | 58.6* | -1.7 | -0.3 | 8.1
Cc1cccc(NS(=O)(=O)c2ccc3c(c2)OCCO3)c1 | -3.5 | -8.4 | 6.8 | 0.0 | 118.9* | 6.2
CC(=O)N1CCSc2ccc(S(=O)(=O)NCCc3ccc(C)cc3)cc21 | -8.2 | 1.3 | 3.9 | 0.9 | 86.2 | -6.9
C#CCOC(=O)Nc1cccn(Cc2c(Cl)cccc2Cl)c1=O | -9.3 | 0.9 | -138.6 | 1.7 | 25.7 | .
O=c1c2cc(F)ccc2sn1-c1ccccc1 | 2.2 | 132.3* | -41.7 | -1.6 | -2.3 | -2.7
COc1ccc(C2=NS(=O)(=O)N(C)C(C(=O)N3C(C)CCCC3C)=C2)cc1 (stereo not given) | -8.9 | 4.9 | . | 2.1 | . | -21.1
Clc1ccc(-c2csc3ncnc(NCCN4CCOCC4)c23)cc1 | -13.0 | 3.5 | 63.0* | 1.7 | -3.8 | .
CC1CCC(C(C)C)C(OC(=O)COC(=O)c2ccc(N)cc2)C1 (stereo not given) | -9.1 | -6.1 | 12.4 | . | . | -7.5
C[C@H]1CN([C@@H](C)CO)C(=O)c2cccc(NS(=O)(=O)c3ccc(Cl)cc3)c2O[C@H]1CN(C)Cc1ccc(C(F)(F)F)cc1 | . | . | -20.5[16.7 µM] | -2.1 | 33.2[16.7 µM] | -22.2
O=C(Nc1ccccn1)c1cccc(S(=O)(=O)N2CCOCC2)c1 | 1.5 | 2.8 | . | 1.1 | 159.8* | .
COc1ccc(C2=NS(=O)(=O)N(C)C(C(=O)N3CCCCC3C)=C2)cc1 (stereo not given) | -13.0 | 5.1 | 60.1* | -2.5 | . | -5.9
COc1ccc2c3c([nH]c2c1)[C@H](CO)N(Cc1nccs1)CC31CN(Cc2nccs2)C1 | . | . | . | . | . | 3.7
CN1CCN(C(=O)c2cccc(-c3cnc4cnc(-c5ccccc5Oc5ccccc5)cn34)c2)CC1 | . | . | 0.3 | -0.5 | -3.8 | 42.1*
Cc1ccc(C(=O)Nc2cnc3ccccn3c2=O)cc1 | -0.6 | 4.9 | -43.9 | -0.5 | -2.2 | .
CC(=O)c1ccc(N2CCN(C(=O)Cc3cccs3)CC2)cc1 | 0.4 | 7.1 | 0.4 | 153.2* | -1.4 | .
O=c1c2ccccc2sn1-c1ccccc1F | . | . | 20.3 | -1.0 | -0.9 | 85.8*
